We go through two compounds from article PMC2266618 (The Journal of General Physiology, 2005).

For one assay, the target named is T1, homomeric ASIC1a (Rattus norvegicus, UniProt P55926).
T1 sequence (P55926 1-526): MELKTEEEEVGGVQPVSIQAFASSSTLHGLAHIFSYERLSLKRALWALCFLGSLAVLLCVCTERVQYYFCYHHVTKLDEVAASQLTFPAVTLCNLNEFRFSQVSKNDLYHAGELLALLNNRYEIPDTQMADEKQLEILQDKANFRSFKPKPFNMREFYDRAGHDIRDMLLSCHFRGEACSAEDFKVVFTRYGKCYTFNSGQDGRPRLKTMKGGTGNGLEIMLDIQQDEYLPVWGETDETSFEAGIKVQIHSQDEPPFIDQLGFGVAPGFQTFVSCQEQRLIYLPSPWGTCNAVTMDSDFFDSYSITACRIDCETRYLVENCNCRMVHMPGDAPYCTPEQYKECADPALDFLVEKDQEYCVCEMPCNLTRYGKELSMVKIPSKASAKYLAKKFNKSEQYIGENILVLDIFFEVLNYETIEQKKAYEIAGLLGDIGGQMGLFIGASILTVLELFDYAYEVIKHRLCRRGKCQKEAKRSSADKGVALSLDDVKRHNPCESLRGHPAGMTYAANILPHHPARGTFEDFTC
In words: Direct opening of ASIC1a channels by PcTx1. The assay is classed as cell-based. The following applies: 100 μM amiloride. The method in brief: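 Rat ASIC1a cRNA (0.01 ng) injected into stage V-VI Xenopus oocytes, kept 2-4 d in OR-2 (pH 7.3); whole-cell currents at -70 mV. The conditioning solution was switched from 1.8 to 0.1 mM Ca2+ (with 0.1 mM flufenamic acid) at pH 7.35, together with 100 nM test peptide toxin in 0.05% BSA. The transient inward current was tested with 100 µM amiloride.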

For a further assay, the system named is ASIC3. The following applies: ref Diochot et al., 2004, cited from earlier work.
Another assay concerns ASIC1a. As to conditions: ref Diochot et al., 2004; cited from earlier work.

With `N=C(N)NC(=O)c1nc(Cl)c(N)nc1N` [amiloride], the “block of PcTx1-elicited currents by amiloride” value is “could be blocked” on homomeric ASIC1a (100 nM PcTx1 coapplied with pH 7.1, n = 3) and “could be blocked” at homomeric ASIC1a (100 nM PcTx1 with 0.1 mM Ca2+ at pH 7.35, n = 4).
APETx2: in the assay on ASIC3 (inhibition during steady state (at pH 7.4)), the “inhibition of ASIC3” value is “inhibits”. Also, in the assay with ASIC3, the “affinity of the interaction with ASIC3” value was “nanomolar affinity”. For the same compound, the “inhibition of ASIC1a” value with ASIC1a is “does not inhibit”.
